Converted amounts (≈) assume the structure as drawn.
How the values were obtained:
Staphylococcus aureus [1] = test: Antimicrobial activity against Staphylococcus aureus WCUH29 after 24 hrs by broth microdilution method; format: functional; details: WCUH29, 24 h
How it was run: (§1)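 Broth microdilution following NCCLS M7-A4; ATCC strains and clinical isolates from a provincial hospital.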

Staphylococcus aureus [2] = test: Antimicrobial activity against Staphylococcus aureus isolate RUSSELL after 24 hrs by broth microdilution method; format: functional
How it was run: (§2)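 Broth microdilution following NCCLS M7-A4, using ATCC strains and clinical isolates from a provincial hospital.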

Staphylococcus aureus [3] = test: Antimicrobial activity against Staphylococcus aureus isolate 68/8684 after 24 hrs by broth microdilution method; format: functional; details: isolate 68/8684, 24 h; how it was run: as §1
Staphylococcus aureus [4] = test: Antimicrobial activity against Staphylococcus aureus isolate A53 after 24 hrs by broth microdilution method; format: functional; details: isolate A53, 24 h; how it was run: as §2
Moraxella catarrhalis = test: Antimicrobial activity against Moraxella catarrhalis 1502 after 24 hrs by broth microdilution method; format: functional; details: Moraxella catarrhalis, 1502, 24 h; how it was run: as §1
Staphylococcus aureus [5] = test: Antimicrobial activity against Staphylococcus aureus isolate Ealing 32 after 24 hrs by broth microdilution method; format: functional; details: isolate Ealing 32, 24 h; how it was run: as §1
Staphylococcus aureus [6] = test: Antimicrobial activity against Staphylococcus aureus isolate 929035 after 24 hrs by broth microdilution method; format: functional; details: isolate 929035, 24 h; how it was run: as §1
Escherichia coli = test: Antimicrobial activity against Escherichia coli isolate 3 after 24 hrs by broth microdilution method; format: functional; details: isolate 3, 24 h; how it was run: as §1
Staphylococcus aureus [7] = test: Antimicrobial activity against Staphylococcus aureus isolate MN 1255 after 24 hrs by broth microdilution method; format: functional; details: isolate MN 1255, 24 h; how it was run: as §1
Staphylococcus aureus [8] = test: Antimicrobial activity against Staphylococcus aureus isolate CL 939 after 24 hrs by broth microdilution method; format: functional; details: isolate CL 939, 24 h; how it was run: as §2
Streptococcus pyogenes [9] = test: Antimicrobial activity against Streptococcus pyogenes 1307006P after 24 hrs by broth microdilution method; format: functional; how it was run: as §1
Streptococcus pneumoniae [10] = test: Antimicrobial activity against Streptococcus pneumoniae ERY2 after 24 hrs by broth microdilution method; format: functional; details: ERY2, 24 h; how it was run: as §1
Haemophilus influenzae [11] = test: Antimicrobial activity against Haemophilus influenzae Q1 after 24 hrs by broth microdilution method; format: functional; details: Q1, 24 h; how it was run: as §1
Staphylococcus aureus [12] = test: Antimicrobial activity against Staphylococcus aureus isolate 934324 after 24 hrs by broth microdilution method; format: functional; details: isolate 934324, 24 h; how it was run: as §1
Staphylococcus aureus [13] = test: Antimicrobial activity against Staphylococcus aureus isolate RN1024 after 24 hrs by broth microdilution method; format: functional; details: isolate RN1024, 24 h; how it was run: as §2
Streptococcus pyogenes [14] = test: Antimicrobial activity against Streptococcus pyogenes 1308007P after 24 hrs by broth microdilution method; format: functional; how it was run: as §1
Streptococcus pneumoniae [15] = test: Antimicrobial activity against Streptococcus pneumoniae 1629 after 24 hrs by broth microdilution method; format: functional; details: Streptococcus pneumoniae, 1629, 24 h; how it was run: as §1
Staphylococcus aureus [16] = test: Antimicrobial activity against Staphylococcus aureus isolate 929003 after 24 hrs by broth microdilution method; format: functional; details: isolate 929003, 24 h; how it was run: as §1
Staphylococcus aureus [17] = test: Antimicrobial activity against Staphylococcus aureus isolate NEQAS 4158 after 24 hrs by broth microdilution method; format: functional; details: isolate NEQAS 4158, 24 h; how it was run: as §1
Staphylococcus aureus [18] = test: Antimicrobial activity against Staphylococcus aureus isolate CARTER 37 after 24 hrs by broth microdilution method; format: functional; details: isolate CARTER 37, 24 h; how it was run: as §2
Staphylococcus aureus [19] = test: Antimicrobial activity against Staphylococcus aureus isolate NEQAS 4026 after 24 hrs by broth microdilution method; format: functional; details: isolate NEQAS 4026, 24 h; how it was run: as §1
Staphylococcus aureus [20] = test: Antimicrobial activity against Staphylococcus aureus isolate Ealing 23 after 24 hrs by broth microdilution method; format: functional; details: isolate Ealing 23, 24 h; how it was run: as §2
Staphylococcus aureus [21] = test: Antimicrobial activity against Staphylococcus aureus isolate CL 938 after 24 hrs by broth microdilution method; format: functional; details: isolate CL 938, 24 h; how it was run: as §1
Enterococcus faecium = test: Antimicrobial activity against Enterococcus faecium X7501 after 24 hrs by broth microdilution method; format: functional; details: X7501, 24 h; how it was run: as §1
Staphylococcus aureus [22] = test: Antimicrobial activity against Staphylococcus aureus isolate 934334 after 24 hrs by broth microdilution method; format: functional; details: isolate 934334, 24 h; how it was run: as §1
Staphylococcus aureus [23] = test: Antimicrobial activity against Staphylococcus aureus isolate MILES HALL after 24 hrs by broth microdilution method; format: functional; how it was run: as §2
Staphylococcus aureus [24] = test: Antimicrobial activity against Staphylococcus aureus isolate OGA833 after 24 hrs by broth microdilution method; format: functional; details: isolate OGA833, 24 h; how it was run: as §1
Staphylococcus aureus [25] = test: Antimicrobial activity against Staphylococcus aureus isolate Smith ATCC 13709 after 24 hrs by broth microdilution method; format: functional; details: isolate Smith ATCC 13709, 24 h; how it was run: as §2
Haemophilus influenzae [26] = test: Antimicrobial activity against AcrA-deficient Haemophilus influenzae H128 after 24 hrs by broth microdilution method; format: functional; details: H128, 24 h; how it was run: as §1
Staphylococcus aureus [27] = test: Antimicrobial activity against Staphylococcus aureus isolate F89 after 24 hrs by broth microdilution method; format: functional; details: isolate F89, 24 h; how it was run: as §1
Staphylococcus aureus [28] = test: Antimicrobial activity against Staphylococcus aureus isolate RN1030 after 24 hrs by broth microdilution method; format: functional; details: isolate RN1030, 24 h; how it was run: as §2
Haemophilus influenzae [29] = test: Antimicrobial activity against Haemophilus influenzae H128 after 24 hrs by broth microdilution method; format: functional; details: H128, 24 h; how it was run: as §1
Streptococcus pneumoniae [30] = test: Antimicrobial activity against Streptococcus pneumoniae N1387 after 24 hrs by broth microdilution method; format: functional; details: N1387, 24 h; how it was run: as §1
Staphylococcus aureus [31] = test: Antimicrobial activity against Staphylococcus aureus isolate SWEETING after 24 hrs by broth microdilution method; format: functional; how it was run: as §2
Enterococcus faecalis = test: Antimicrobial activity against Enterococcus faecalis Isolate 1 after 24 hrs by broth microdilution method; format: functional; details: Isolate 1, 24 h; how it was run: as §1
Staphylococcus aureus [32] = test: Antimicrobial activity against Staphylococcus aureus isolate CL 1033 after 24 hrs by broth microdilution method; format: functional; details: isolate CL 1033, 24 h; how it was run: as §1
Staphylococcus aureus [33] = test: Antimicrobial activity against Staphylococcus aureus isolate 934387 after 24 hrs by broth microdilution method; format: functional; details: isolate 934387, 24 h; how it was run: as §2
Staphylococcus aureus [34] = test: Antimicrobial activity against Staphylococcus aureus ATCC 29213 after 24 hrs by broth microdilution method; format: functional; details: ATCC 29213, 24 h; how it was run: as §1
Staphylococcus aureus [35] = test: Antimicrobial activity against Staphylococcus aureus isolate 306 after 24 hrs by broth microdilution method; format: functional; details: isolate 306, 24 h; how it was run: as §1
Staphylococcus aureus [36] = test: Antimicrobial activity against Staphylococcus aureus isolate PAV 5 after 24 hrs by broth microdilution method; format: functional; details: isolate PAV 5, 24 h; how it was run: as §1
Staphylococcus aureus [37] = test: Antimicrobial activity against Staphylococcus aureus OXFORD after 24 hrs by broth microdilution method; format: functional; how it was run: as §2
Staphylococcus aureus [38] = test: Antimicrobial activity against Staphylococcus aureus isolate RN4220 pmz1 after 24 hrs by broth microdilution method; format: functional; details: isolate RN4220 pmz1, 24 h; how it was run: as §2
Staphylococcus aureus [39] = test: Antimicrobial activity against Staphylococcus aureus isolate 934335 after 24 hrs by broth microdilution method; format: functional; details: isolate 934335, 24 h; how it was run: as §1
[40] = Fraction unbound in CD1 mouse plasma at 2 uM by equilibrium dialysis; format: ADME, cell-free
How it was run: (§3)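 Pooled CD-1 mouse plasma spiked to 2 µM final, equilibrium dialysis in triplicate against 100 mM PBS pH 7.4, 4 h at 37 °C with rotation; matrix-matched samples acetonitrile-precipitated, LC-MS/MS with internal standards. Unbound = free/total ×100; recovery = (free+total)/pre-dialysis ×100.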

[41] = Drug recovery in CD1 mouse plasma at 2 uM by equilibrium dialysis; format: ADME, cell-free; details: read-out: Drug recovery; how it was run: as §3
[42] = Protein binding in CD1 mouse plasma at 2 uM by equilibrium dialysis; format: ADME, cell-free; details: read-out: PPB (converted)

CC1(C)S[C@@H]2[C@H](NC(=O)[C@H](N)c3ccc(O)cc3)C(=O)N2[C@H]1C(=O)O [AMOXICILLIN]
MIC (Staphylococcus aureus [1]): 64 mg/L (≈ 175 µM) | MIC (Staphylococcus aureus [2]): > 16 mg/L | MIC (Staphylococcus aureus [3]): > 16 mg/L | MIC (Staphylococcus aureus [4]): 0.125 mg/L (≈ 0.342 µM) | MIC (Moraxella catarrhalis): ≤ 0.06 mg/L | MIC (Staphylococcus aureus [5]): 1 mg/L (≈ 2.74 µM) | MIC (Staphylococcus aureus [6]): > 16 mg/L | MIC (Escherichia coli): 1 mg/L (≈ 2.74 µM) | MIC (Staphylococcus aureus [7]): > 16 mg/L | MIC (Staphylococcus aureus [8]): 2 mg/L (≈ 5.47 µM) | MIC (Streptococcus pyogenes [9]): ≤ 0.06 mg/L | MIC (Streptococcus pneumoniae [10]): ≤ 0.06 mg/L | MIC (Haemophilus influenzae [11]): 0.25 mg/L (≈ 0.684 µM) | MIC (Staphylococcus aureus [12]): > 16 mg/L | MIC (Staphylococcus aureus [13]): > 16 mg/L | MIC (Streptococcus pyogenes [14]): ≤ 0.06 mg/L | MIC (Streptococcus pneumoniae [15]): ≤ 0.06 mg/L | MIC (Staphylococcus aureus [16]): > 16 mg/L | MIC (Staphylococcus aureus [17]): > 16 mg/L | MIC (Staphylococcus aureus [18]): 0.25 mg/L (≈ 0.684 µM) | MIC (Staphylococcus aureus [19]): > 16 mg/L | MIC (Staphylococcus aureus [20]): 0.5 mg/L (≈ 1.37 µM) | MIC (Staphylococcus aureus [21]): > 16 mg/L | MIC (Enterococcus faecium): 16 mg/L (≈ 43.8 µM) | MIC (Staphylococcus aureus [22]): > 16 mg/L | MIC (Staphylococcus aureus [23]): 0.25 mg/L (≈ 0.684 µM) | MIC (Staphylococcus aureus [24]): > 16 mg/L | MIC (Staphylococcus aureus [25]): 0.125 mg/L (≈ 0.342 µM) | MIC (Haemophilus influenzae [26]): 64 mg/L (≈ 175 µM) | MIC (Staphylococcus aureus [27]): 2 mg/L (≈ 5.47 µM) | MIC (Staphylococcus aureus [28]): > 16 mg/L | MIC (Haemophilus influenzae [29]): 32 mg/L (≈ 87.6 µM) | MIC (Streptococcus pneumoniae [30]): 2 mg/L (≈ 5.47 µM) | MIC (Staphylococcus aureus [31]): 0.125 mg/L (≈ 0.342 µM) | MIC (Enterococcus faecalis): 0.5 mg/L (≈ 1.37 µM) | MIC (Staphylococcus aureus [32]): > 16 mg/L | MIC (Staphylococcus aureus [33]): > 16 mg/L | MIC (Staphylococcus aureus [34]): 1 mg/L (≈ 2.74 µM) | MIC (Staphylococcus aureus [35]): > 16 mg/L | MIC (Staphylococcus aureus [36]): > 16 mg/L | MIC (Staphylococcus aureus [37]): 0.125 mg/L (≈ 0.342 µM) | MIC (Staphylococcus aureus [38]): 0.125 mg/L (≈ 0.342 µM) | MIC (Staphylococcus aureus [39]): > 16 mg/L

CC(=O)CC(c1ccccc1)c1c(O)c2ccccc2oc1=O (stereo unspecified) [WARFARIN]
fraction unbound at 2 µM [40]: 0.059 | recovery at 2 µM [41]: 104% | fraction unbound at 2 µM [42]: 0.059

From ChEMBL document CHEMBL3352487, “Synthesis, antibacterial activity, and biological evaluation of formyl hydroxyamino derivatives as novel potent peptide deformylase inhibitors against drug-resistant bacteria” (Eur J Med Chem, 2014)
